{"data": "Assay results collected from several papers", "TACR3": "Neuromedin-K receptor (TACR3, Homo sapiens, UniProt P29371)", "USP5": "Ubiquitin carboxyl-terminal hydrolase 5 (USP5, Homo sapiens, UniProt P45974)", "ADORA1": "Adenosine receptor A1 (ADORA1, Homo sapiens, UniProt P30542)", "MAP4K3": "Mitogen-activated protein kinase kinase kinase kinase 3 (MAP4K3, Homo sapiens, UniProt Q8IVH8)", "note": "Lines come from different studies, so protocols differ."}
{"SMILES": "c1ccc(C(NCCNC(c2ccccc2)c2ccccc2)c2ccccc2)cc1", "target": "TACR3", "read-out": "cell-free assay", "tested at": "10 µM", "inhibition": "61%"}
{"SMILES": "COc1cc(Nc2ncc(F)c(Nc3ccc4c(n3)NC(=O)C(C)(C)O4)n2)cc(OC)c1OC", "target": "Serine/threonine-protein kinase 32C (STK32C, Homo sapiens, UniProt Q86UX6)", "read-out": "binding", "technique": "competition with immobilised ligand", "tested at": "10 µM", "inhibition": "0%"}
{"SMILES": "CN(C)C(=O)COC(=O)Cc1ccc(OC(=O)c2ccc(NC(=N)N)cc2)cc1", "target": "Deubiquitinase OTUD6B (OTUD6B, Homo sapiens, UniProt Q8N6M0)", "read-out": "enzyme activity", "mode": "inhibitor", "tested at": "10 µM", "inhibition": "1%"}
{"SMILES": "CN(CCN1CCC(OC(=O)Nc2ccccc2-c2ccccc2)CC1)C(=O)c1ccc(CN2CCC(C(N)=O)CC2)cc1", "target": "TACR3", "read-out": "ligand displacement", "technique": "radioligand", "tested at": "1 µM", "inhibition": "1%"}
{"SMILES": "CCOC(=O)c1ccc(OC(=O)CCCCCNC(=N)N)cc1", "target": "USP5", "read-out": "enzyme activity", "mode": "inhibitor", "tested at": "10 µM", "inhibition": "1%"}
{"SMILES": "O[C@H]1[C@H](n2cnc3c(NC(C4CCCC4)C4CCCC4)nc(Cl)nc32)[C@H]2C[C@@]2(CSc2ccccc2F)[C@H]1O", "target": "ADORA1", "read-out": "ligand displacement", "technique": "radioligand", "tested at": "10 µM", "inhibition": "-6%"}
{"SMILES": "C#Cc1n[nH]c2c(-c3cn([C@@H](C)c4ccccc4)c(=O)[nH]c3=O)cc(F)cc12", "target": "MAP4K3", "read-out": "enzyme activity", "mode": "inhibitor", "tested at": "0.1 µM", "inhibition": "-1.9%"}
{"SMILES": "Cn1cc(-c2cc(F)cc(N3CCn4c(cc5c4CCCC5)C3=O)c2CO)cc(Nc2ccc(N3CCN(C4COC4)CC3)cn2)c1=O", "target": "Inhibitor of nuclear factor kappa-B kinase subunit alpha (CHUK, Homo sapiens, UniProt O15111)", "read-out": "enzyme activity", "mode": "inhibitor", "tested at": "0.1 µM", "inhibition": "14%"}
{"SMILES": "N=C(N)c1ccc2cc(OC(=O)c3ccc(N=C(N)N)cc3)ccc2c1", "target": "USP5", "read-out": "enzyme activity", "mode": "inhibitor", "tested at": "10 µM", "inhibition": "0%"}
{"SMILES": "OC[C@@]12C[C@@H]1[C@@H](n1cnc3c(NC(C4CCCC4)C4CCCC4)nc(Cl)cc31)[C@H](O)[C@@H]2O", "target": "ADORA1", "read-out": "ligand displacement", "technique": "radioligand", "tested at": "10 µM", "inhibition": "11%"}
{"SMILES": "C[C@H](C(=O)N[C@H]1COc2ccccc2[C@@H]1S(C)(=O)=O)c1ccc(F)cc1", "target": "TACR3", "read-out": "cell-free assay", "tested at": "10 µM", "inhibition": "-11%"}
{"SMILES": "O[C@H]1[C@H](n2cnc3c(NC(C4CCCCC4)C4CCCCC4)nc(Cl)nc32)[C@H]2C[C@@]2(CCl)[C@H]1O", "target": "ADORA1", "read-out": "ligand displacement", "technique": "radioligand", "tested at": "10 µM", "inhibition": "63%"}
{"SMILES": "C#Cc1n[nH]c2c(-c3cn([C@@H](C)c4ccccn4)c(=O)[nH]c3=O)cc(F)cc12", "target": "MAP4K3", "read-out": "enzyme activity", "mode": "inhibitor", "tested at": "0.1 µM", "inhibition": "-2.5%"}
{"SMILES": "O[C@H]1[C@H](n2cnc3c(NC(C4CCCCC4)C4CCCCC4)nc(Cl)nc32)[C@H]2C[C@@]2(CF)[C@H]1O", "target": "ADORA1", "read-out": "ligand displacement", "technique": "radioligand", "tested at": "10 µM", "inhibition": "47%"}
{"SMILES": "CNC(=O)[C@H](Cc1ccccc1)NC(=O)[C@H](CC(C)C)[C@H](CSc1cccs1)C(=O)NO", "target": "Matrilysin (MMP7, Homo sapiens, UniProt P09237)", "read-out": "enzyme activity", "mode": "inhibitor", "tested at": "10 nM", "inhibition": "94%"}
